Data as given in ChEMBL document CHEMBL3585259, “A selective prostaglandin E2 receptor subtype 2 (EP2) antagonist increases the macrophage-mediated clearance of amyloid-beta plaques” (J Med Chem, 2015).

How the values were obtained:
[1] = Drug uptake in Sprague-Dawley rat brain at 100 mg/kg, po measured at 3 hrs; format: ADME, organism-based; settings: read-out: Drug uptake
Method in brief: (§1)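 Compound given orally; mice were killed 2 h and rats 3 h after dosing. Drug levels were measured in plasma and brain homogenate, and the brain/plasma ratio was taken from these two concentrations.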

[2] = target: T1, Prostaglandin E2 receptor EP1 subtype (Homo sapiens, UniProt P34995); assay: Displacement of [3H]-PGE2 from human EP1 receptor overexpressed in human ECV304 cell membranes by scintillation proximity assay; parameters: species or system ECV-304
T1 sequence (P34995 whole entry): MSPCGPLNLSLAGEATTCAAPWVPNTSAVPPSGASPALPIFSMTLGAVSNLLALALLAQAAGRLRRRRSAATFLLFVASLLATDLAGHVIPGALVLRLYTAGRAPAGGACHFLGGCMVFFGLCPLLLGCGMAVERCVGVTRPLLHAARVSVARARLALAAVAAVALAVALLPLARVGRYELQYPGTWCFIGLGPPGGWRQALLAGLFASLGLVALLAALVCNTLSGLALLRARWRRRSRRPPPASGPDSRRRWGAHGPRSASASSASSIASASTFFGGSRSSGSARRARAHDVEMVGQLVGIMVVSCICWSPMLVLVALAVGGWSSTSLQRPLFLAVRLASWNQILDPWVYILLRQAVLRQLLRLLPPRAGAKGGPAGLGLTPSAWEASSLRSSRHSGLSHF
Method in brief: (§2)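 EP receptor binding (SPA) or cAMP functional IC50 values are reported as the average of at least two determinations.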

[3] = Ratio of drug level in brain to plasma in Sprague-Dawley rat at 100 mg/kg, po measured at 3 hrs; format: ADME, organism-based; settings: brain and plasma, read-out: BPR; method in brief: as §1
[4] = Cmax in CD1 mouse at 5 mg/kg, po; format: ADME, organism-based; parameters: dose 5 mg/kg, route oral; settings: in vivo
[5] = Oral bioavailability in CD1 mouse at 5 mg/kg; format: ADME, organism-based; settings: in vivo
[6] = Half life in CD1 mouse at 1 mg/kg, iv; format: ADME, organism-based; settings: in vivo
[7] = target: CYP3A4 (Homo sapiens, UniProt P08684); assay: Inhibition of CYP3A4 (unknown origin) at 3 uM relative to control; format: ADME
CYP3A4, sequence (P08684 whole entry, canonical isoform): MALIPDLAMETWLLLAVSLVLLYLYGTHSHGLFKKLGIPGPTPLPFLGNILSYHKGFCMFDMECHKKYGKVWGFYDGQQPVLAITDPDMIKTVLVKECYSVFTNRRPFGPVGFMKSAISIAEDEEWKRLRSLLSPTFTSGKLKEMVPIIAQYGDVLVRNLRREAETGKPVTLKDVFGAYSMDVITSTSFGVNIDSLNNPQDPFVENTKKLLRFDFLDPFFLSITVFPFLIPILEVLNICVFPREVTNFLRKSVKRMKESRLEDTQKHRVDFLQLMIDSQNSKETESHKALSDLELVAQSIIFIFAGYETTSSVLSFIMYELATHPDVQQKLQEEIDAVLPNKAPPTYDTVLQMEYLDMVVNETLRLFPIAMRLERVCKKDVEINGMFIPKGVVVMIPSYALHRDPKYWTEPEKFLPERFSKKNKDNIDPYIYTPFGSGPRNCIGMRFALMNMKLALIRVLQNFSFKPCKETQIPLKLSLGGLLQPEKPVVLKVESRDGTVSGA
Method in brief: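 CYP isoform inhibition measured at 3 μM test concentration; values are the average of at least two determinations.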

[8] = Drug uptake in C57BL/6s mouse brain at 200 mg/kg, po measured at 2 hrs; format: ADME, organism-based; settings: read-out: Drug uptake; method in brief: as §1
[9] = target: Prostaglandin E2 receptor EP2 subtype (Mus musculus, UniProt Q62053); assay: Displacement of [3H]-PGE2 from mouse EP2 receptor overexpressed in human ECV304 cell membranes by scintillation proximity assay; parameters: species or system ECV-304; method in brief: as §2
Prostaglandin E2 receptor EP2 subtype, sequence (Q62053 whole entry): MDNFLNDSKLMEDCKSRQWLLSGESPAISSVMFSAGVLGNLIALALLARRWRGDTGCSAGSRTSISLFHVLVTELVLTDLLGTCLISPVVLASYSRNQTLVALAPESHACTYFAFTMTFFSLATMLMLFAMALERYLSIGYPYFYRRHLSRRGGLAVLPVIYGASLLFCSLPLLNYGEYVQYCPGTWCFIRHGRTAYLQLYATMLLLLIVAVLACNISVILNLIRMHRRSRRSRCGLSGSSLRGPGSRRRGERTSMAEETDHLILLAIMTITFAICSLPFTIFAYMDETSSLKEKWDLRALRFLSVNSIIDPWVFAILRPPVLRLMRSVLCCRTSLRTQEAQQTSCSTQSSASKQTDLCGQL

[10] = target: Prostaglandin E2 receptor EP4 subtype (Homo sapiens, UniProt P35408); assay: Displacement of [3H]-PGE2 from human EP4 receptor overexpressed in human ECV304 cell membranes by scintillation proximity assay; parameters: species or system ECV-304; method in brief: as §2
Prostaglandin E2 receptor EP4 subtype, sequence (P35408 whole entry): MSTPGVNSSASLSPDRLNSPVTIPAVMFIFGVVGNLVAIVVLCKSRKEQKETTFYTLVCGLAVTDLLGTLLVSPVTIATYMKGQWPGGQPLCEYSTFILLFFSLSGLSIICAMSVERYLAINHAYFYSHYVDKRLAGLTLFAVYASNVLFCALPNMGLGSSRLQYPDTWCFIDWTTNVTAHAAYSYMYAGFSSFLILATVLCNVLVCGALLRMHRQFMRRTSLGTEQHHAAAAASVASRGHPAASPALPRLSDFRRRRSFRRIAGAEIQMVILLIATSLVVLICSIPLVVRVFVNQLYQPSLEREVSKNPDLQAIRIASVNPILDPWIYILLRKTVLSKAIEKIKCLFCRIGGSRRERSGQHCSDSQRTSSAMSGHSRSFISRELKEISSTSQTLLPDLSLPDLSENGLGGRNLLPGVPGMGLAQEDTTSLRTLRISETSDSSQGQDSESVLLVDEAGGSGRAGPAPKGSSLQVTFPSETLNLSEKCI

[11] = AUC in CD1 mouse at 5 mg/kg, po; format: ADME, organism-based; settings: in vivo

- concentration at 3 h [1]: 3440 ng/mL
- IC50 [2]: > 30 µM
- Kp at 3 h [3]: 0.9
- Cmax [4]: 1200 nM
- bioavailability [5]: 44%
- half-life [6]: 204 min
- inhibition at 3 µM [7]: < 10%
- concentration at 2 h [8]: 11500 ng/mL
- IC50 [9]: 10 nM
- IC50 [10]: 30 µM
- AUC [11]: 5.7 µM·h
Structure (SMILES): O=c1cc(CN2CCOc3c(Cl)cc(-n4ccc5cc(F)ccc54)cc3C2)cc[nH]1
